The array DNA melting data of Ke et al. (doi:10.1101/2024.01.08.574731)

Legend:
[1] = folding enthalpy; higher = less favourable; fluorescence melt of hairpins on a sequencing array, two-state fit; settings: sodium 0.088 M
Method in brief: (§1)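 Bootstrapped two-state fits yielded melting temperature and folding enthalpy for library hairpins. Cy3 fluorescence, with annealed Cy3 and quencher oligos, was imaged on a sequenced MiSeq flow cell in 50 mM Na-HEPES pH 8.0, 25 mM NaCl in 2.5 °C steps up to 60 °C, and normalised to pre-quench Cy3 and to control constructs. Four replicates were combined by inverse variance, and fitted temperatures were raised by 9.35 °C to match UV melts.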

[2] = melting temperature; fluorescence melt of hairpins on a sequencing array, two-state fit, raised by 9.35 °C to match UV melts; settings: sodium 0.088 M
Method in brief: as §1

Sequence | folding enthalpy [1] [kJ/mol] | Tm [2] [°C]
CGTCCGGAAACGGGAACG ((((((....)))..))) | -94.1 | 38.9
GCTAAATCGAAAGATAGC (((..(((....)))))) | -76.9 | 33.9
GGAATCGAAAGATGATCC ((((((....)))..))) | -74.3 | 29
GAGTTGAAAAACTC (((((....))))) | -92.2 | 44.7
GCTTATGGAAACACAAGC ((((.((....)).)))) | -110 | 33.2
GTCAGCGCGAAAGCGGAC (((..(((....)))))) | -65.4 | 46.6
GGGTGACCGAAAGGTCCC (((..(((....)))))) | -52.4 | 51.6
CGCATCGGAAACGAGGCG (((.(((....))).))) | -185 | 61.4
GTGTGGGGAAACCCATGC (..((((....))))..) | -90 | 43.1
GGACTAGGAAACTAGCCC ((.((((....)))).)) | -103 | 42.1
GATCTCGCGAAAGCGATC (((..(((....)))))) | -24.7 | 28.1
GCCTCGCGAAAGCAACGC ((.(.((....)).).)) | -24.9 | 23.4
GAAGCCGAAAGGCAATTC ((((((....)))..))) | -57.4 | 39.6
GGGACGGGAAACCGTCTC (.(((((....))))).) | -84.4 | 56.5
GAATTCCCGAAAGGGTTC (((..(((....)))))) | -54.4 | 28
GATCAAGTTGTTGATC ((((((....)))))) | -153 | 45.1
GCGTACACACGC ((((....)))) | -99.9 | 51.4
GACCACGCGAAAGCGGTC (((..(((....)))))) | -55.2 | 47.3
GACTCCCGAAAGGGGGTC (((.(((....))).))) | -140 | 63.7
GCCGGAGGAAACCCCGGC (((((.(....).))))) | -151 | 59.6
GCGTATCCACGC ((((....)))) | -110 | 51.7
GTTGTCGGAAACAACAAC (((((.(....).))))) | -97.7 | 40.2
GCTACGCGAAAGCCTCGC ((.(.((....)).).)) | -30.8 | 18.1

Sequence | folding enthalpy [1] [kJ/mol] | Tm [2] [°C]
GATCACATTAGTGATC ((((((....)))))) | -188 | 59.2
CGCGGAGCGATCCGCG ((((((....)))))) | -98.4 | 62.2
GAGAAAACGAAAGTTCTC (((..(((....)))))) | -81.4 | 30.8
GAAGCAGGAAACCGCTTC (((((.(....).))))) | -127 | 47.1
GGGGTTGGAAACAGCTCC ((.(.((....)).).)) | -103 | 37
GATCGAGGTCTCGATC ((((((....)))))) | -161 | 55.8
GATCCCAAGTGGGATC ((((((....)))))) | -157 | 60.5
GTGCCCGAAAGGGATCAC ((((((....)))..))) | -55.4 | 40.3
GGCGCTGCGAAAGCAGCC (((..(((....)))))) | -26.3 | 58.1
GATCTATGTGTAGATC ((((((....)))))) | -208 | 48
GTCCTCCGAAAGGAAGAC (((.(((....))).))) | -115 | 43.9
GACGCCGAAAGGCCTGTC ((((((....)))..))) | -56.4 | 35.1
GCCTGGCGAAAGCGGGGC (((..((....))..))) | -113 | 64
GGTTGTCGAAAGACCACC (((.(((....))).))) | -110 | 48.3
GTGGACGAAAGTCACCAC ((((((....)))..))) | -68.8 | 38
GTAGACGAAAGTCGATAC ((((((....)))..))) | -47 | 34.7
CGTGGCGGAAACGCGACG (((.(((....))).))) | -149 | 57.7
GTGACTCGAAAGAGCAC (((.(((....)))))) | -109 | 48.1
GCTCTGGGAAACCAGAGC (((((((....))))))) | -178 | 69
GCTAGGCGAAAGCATCGC ((.(.((....)).).)) | -66.7 | 38
GCATTACGAAAGTATTGC (((.(((....))).))) | -123 | 48.9
GGGACCGAAAGGTTCCC ((((((....))).))) | -112 | 60.4
GCCATGCGAAAGCCGGGC (((..((....))..))) | -109 | 55.3

Sequence | folding enthalpy [1] [kJ/mol] | Tm [2] [°C]
GCCGTTGCGAAAGCAGGC (((..(((....)))))) | -133 | 62.3
GGTCAACCGAAAGGTACC (((..(((....)))))) | -66.7 | 35.1
GCACTTACGAAAGTATGC (((..(((....)))))) | -75.9 | 30.3
GACAGGGGAAACCCTGTC (((((((....))))))) | -178 | 66.4
GAACACGAAAGTGTTTC ((((((....))).))) | -51.7 | 52.9
GATCCAATCATGGATC ((((((....)))))) | -157 | 50.8
GCCCCGCGAAAGCCCGGC (((..((....))..))) | -61.5 | 38.9
GACCACGAAAGTGGAGTC ((((((....)))..))) | -48.1 | 38.4
GCAGGGCGAAAGCTCGGC ((.(.((....)).).)) | -86.1 | 59.2
GGCTTCGGAAACAAAGCC (((((.(....).))))) | -118 | 44.2
GCACAGTCGAAAGACTGC (((..(((....)))))) | -37.1 | 39.3
GACAGTGGAAACACTGCC (.(((((....))))).) | -60.5 | 46
GGTGAGACGAAAGTCACC (((..(((....)))))) | -71.5 | 46.8
GATCACCTCAGTGATC ((((((....)))))) | -177 | 59.6
GCGATACGAAAGTACGC (((.(((....)))))) | -124 | 55.4
GCCAGGCGAAAGCCTCGC ((.((((....)))).)) | -72.7 | 54
GACACCGGAAACGGCATC ((..(((....)))..)) | -38.4 | 25.4
GCGAGCTCTCGC ((((....)))) | -129 | 53.1
GCACTGGCGAAAGCCTGC (((..(((....)))))) | -50.8 | 44.3
GATCAAAGGGTTGATC ((((((....)))))) | -118 | 39.1
GCGGTGGCGAAAGCCCGC (((..(((....)))))) | -97.5 | 66.9
GACGACGAAAGTCCGGTC ((((((....)))..))) | -75.2 | 39.3
GCAAACTCGAAAGAGTGC (((..(((....)))))) | -75.4 | 43.8

Sequence | folding enthalpy [1] [kJ/mol] | Tm [2] [°C]
GCGGTGGGCCGC ((((....)))) | -58.3 | 65.8
GTGCGCACGAAAGTGCAC (((..(((....)))))) | -47.7 | 64
GACAACGAAAGTTTGTC ((((((....))).))) | -115 | 47.3
GATCATTAGGATGATC ((((((....)))))) | -148 | 47.8
GGTGGTGGAAACATCGCC ((.(.((....)).).)) | -114 | 44.6
GTTTACGGAAACGTAAGC (.(((((....))))).) | -93.5 | 41.5
GCCTTGCGAAAGCCAGGC ((((.((....)).)))) | -131 | 62.6
GGATGACGAAAGTCTCC (((.(((....)))))) | -83.8 | 48.6
GATCAGGCCCTGATC ((((((...)))))) | -142 | 50.1
GATCTTGTGGAAGATC ((((((....)))))) | -123 | 41.3
GAACAAGGAAACCTGTTC (((((.(....).))))) | -108 | 37.3
GCACGGGCGAAAGCCTGC (((..(((....)))))) | -53.1 | 45.2
GACTACCGAAAGGTGTC (((.(((....)))))) | -90.4 | 49.6
GATCTAGTGTAGATC ((((((...)))))) | -111 | 38.5
GATCTATTCCTAGATC ((((((....)))))) | -125 | 40.4
GCAGAGTCGAAAGACTGC (((..(((....)))))) | -69.9 | 48.7
GCTTTGCGAAAGCACAGC (((.(((....))).))) | -199 | 50.7
GATCAACTAGTTGATC ((((((....)))))) | -162 | 56.3
GCCTCACGAAAGTGGGC (((.(((....)))))) | -140 | 58.6
GGGGATGAAAATCCCC ((((((....)))))) | -141 | 66.2
CGAACCGGAAACGGTCG (((.(((....)))))) | -96.3 | 51.4
GATTAGGGAAACCTAGTC ((.((((....)))).)) | -106 | 33.7
GTCCAAGCGAAAGCTGAC (((..(((....)))))) | -60.2 | 41.4
